Legend:
Rattus norvegicus [1] = experiment: Ulcerogenicity was measured in stomach during the 3 week adjuvant arthritis test.(animals with ulcers/animals in test) at 0.0014 mM/kg (0.50 mg); type: functional
Summary of the method: (§1)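 Male Sprague-Dawley rats (200–230 g) were injected in the plantar tissue of one hind paw with 0.1 mL of 0.6% M. butyricum suspension in heavy mineral oil. Daily oral gavage began on the day of adjuvant injection and ran for the 21 days, with drug suspended in 1% gum tragacanth or a corn oil-water emulsion. At the end the rats were sacrificed and the small intestine and stomach were examined for ulcers. Results are given as animals with ulcers/animals tested.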

Rattus norvegicus [2] = organism: Rattus norvegicus; experiment: Compound was evaluated for highest non-ulcerogenic dose (less than 50% ulcer incidence); type: functional; conditions: read-out: ED50
Summary of the method: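 Taken from the 21-day adjuvant arthritis test in male Sprague-Dawley rats dosed orally each day from the day of adjuvant injection. Small intestines and stomachs were examined for ulceration at the end. The value is the highest dose giving less than 50% ulcer incidence.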

Rattus norvegicus [3] = experiment: Antiinflammatory efficacy is measured by the weight gain in rats during the 3 week adjuvant arthritis test at 0.0014 mM/kg (0.50 mg); type: functional
Summary of the method: (§2)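 Rats were adjuvant-injected (M. butyricum in mineral oil, one hind paw) or given a mineral-oil placebo. They were dosed by gavage daily for 21 days from the injection day, with vehicle only for both control groups, then weighed at the end. Weight gain % = (treated − adjuvant control)/(negative control − adjuvant control) × 100.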

Rattus norvegicus [4] = experiment: Antiinflammatory efficacy is measured by the weight gain in rats during the 3 week adjuvant arthritis test at 0.008 mM/kg (2.86 mg); type: functional; summary of the method: as §2
Rattus norvegicus [5] = experiment: Ulcerogenicity was measured in stomach during the 3 week adjuvant arthritis test.(animals with ulcers/animals in test) at 0.008 mM/kg (2.86 mg); type: functional; summary of the method: as §1
Rattus norvegicus [6] = experiment: Ulcerogenicity was measured in intestine during the 3 week adjuvant arthritis test.(animals with ulcers/animals in test) at 0.008 mM/kg (2.86 mg); type: functional; summary of the method: as §1
Rattus norvegicus [7] = experiment: Antiinflammatory efficacy is measured by the weight gain in rats during the 3 week adjuvant arthritis test at 0.011 mM/kg (3.94 mg); type: functional; summary of the method: as §2
Rattus norvegicus [8] = experiment: Potency relative to phenylbutazone at 0.0014 mM/kg; type: functional
Rattus norvegicus [9] = experiment: Antiinflammatory efficacy is measured by the percent inhibition of paw volume during the 3 week adjuvant arthritis test at 0.0014 mM/kg (0.50 mg); type: functional
Summary of the method: (§3)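 Male Sprague-Dawley rats (200–230 g) were used in groups of eight. Each received 0.1 mL of 0.6% M. butyricum in heavy mineral oil into the plantar tissue of one hind paw. Daily oral gavage in 1% gum tragacanth or corn oil-water emulsion began on the injection day and ran 21 days. Total hind paw volume was measured by mercury displacement, and inhibition was taken versus vehicle-treated adjuvant controls.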

Rattus norvegicus [10] = experiment: Ulcerogenicity was measured in intestine during the 3 week adjuvant arthritis test.(animals with ulcers/animals in test) at 0.0014 mM/kg (0.50 mg); type: functional; summary of the method: as §1
Rattus norvegicus [11] = experiment: Antiinflammatory efficacy is measured by the weight gain in rats during the 3 week adjuvant arthritis test at 0.55 mM/kg (113 mg); type: functional
Summary of the method: (§4)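 Male Sprague-Dawley rats (200–230 g), eight per group, received 0.1 mL of 0.6% M. butyricum in heavy mineral oil (negative controls: mineral oil) into one hind-paw plantar tissue. Daily gavage in 1% gum tragacanth or corn oil-water emulsion began on the injection day, for 21 days. Weight gain is expressed as (treated − adjuvant control)/(negative control − adjuvant control) × 100.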

Rattus norvegicus [12] = experiment: Antiinflammatory efficacy is measured by the weight gain in rats during the 3 week adjuvant arthritis test at 0.278 mM/kg (57.2 mg); type: functional; summary of the method: as §4
Rattus norvegicus [13] = experiment: Ulcerogenicity was measured in intestine during the 3 week adjuvant arthritis test, no of animals with ulcers out of animals tested at 0.08 mM/kg (35.0 mg) was reported; toxic; type: functional, organism-based; summary of the method: as §1
Rattus norvegicus [14] = experiment: Antiinflammatory efficacy is measured by the weight gain in rats during the 3 week adjuvant arthritis test at 0.005 mM/kg (2.19 mg); type: functional; summary of the method: as §2
Rattus norvegicus [15] = experiment: The mean increase in paw volume was compared between drug treated groups and placebo to calculate the percent inhibition in rats at 0.02 mmol/kg by carrageenan Edema Assay; 50-59; type: functional
Rattus norvegicus [16] = experiment: Potency relative to phenylbutazone at 0.005 mM/kg; type: functional
Rattus norvegicus [17] = experiment: Ulcerogenicity was measured in stomach during the 3 week adjuvant arthritis test, no of animals with ulcers out of 8 animals tested at 0.02 mM/kg (8.76 mg) was reported; type: functional; summary of the method: as §1
Rattus norvegicus [18] = experiment: Antiinflammatory efficacy is measured by the weight gain in rats during the 3 week adjuvant arthritis test at 0.02 mM/kg (8.76 mg); type: functional; summary of the method: as §2
Rattus norvegicus [19] = experiment: Antiinflammatory efficacy is measured by the percent inhibition of paw volume during the 3 week adjuvant arthritis test at 0.02 mM/kg (8.76 mg); type: functional; summary of the method: as §3
Rattus norvegicus [20] = experiment: Antiinflammatory efficacy is measured by the percent inhibition of paw volume during the 3 week adjuvant arthritis test at 0.005 mM/kg (2.19 mg); type: functional; summary of the method: as §3
Rattus norvegicus [21] = experiment: Ulcerogenicity was measured in intestine during the 3 week adjuvant arthritis test, no of animals with ulcers out of 8 animals tested at 0.02 mM/kg (8.76 mg) was reported; type: functional
Summary of the method: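 In the 21-day adjuvant arthritis model, male Sprague-Dawley rats (200–230 g) received an M. butyricum mineral-oil suspension into one hind paw. They were dosed daily by gavage from the day of injection. At the end of the study the rats were killed, and the small intestines were examined for ulcers. Results are given as the number of ulcerated animals over the number tested.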

Rattus norvegicus [22] = experiment: The mean increase in paw volume was compared between drug treated groups and placebo to calculate the percent inhibition in rats at 0.08 mmol/kg by carrageenan Edema Assay; 0-19; type: functional

## COc1ccc2c(c1)c(CC(=O)O)c(C)n2C(=O)c1ccc(Cl)cc1 [INDOMETHACIN]
Rattus norvegicus [1]
  Ulcerogenic index: 6
Rattus norvegicus [2]
  highest non-ulcerogenic dose: 0.4 µmol/kg
Rattus norvegicus [3]
  Weight gain: 14%
Rattus norvegicus [4]
  Weight gain: 48%
Rattus norvegicus [5]
  Ulcerogenic index: 5
Rattus norvegicus [6]
  Ulcerogenic index: 17
Rattus norvegicus [7]
  Weight gain: 38%
Rattus norvegicus [8]
  Potency: 20%
Rattus norvegicus [9]
  Inhibition: 63%
Rattus norvegicus [10]
  Ulcerogenic index: 3

## CC(C)Cc1ccc(C(C)C(=O)O)cc1 (centres undefined) [IBUPROFEN]
Rattus norvegicus [2]
  highest non-ulcerogenic dose: 210 µmol/kg
Rattus norvegicus [11]
  Weight gain: 18%
Rattus norvegicus [12]
  Weight gain: 1%

## CC(CN1CCCCC1CC1CCCCC1)c1cccc(C(=O)c2ccc(Cl)cc2)c1 (centres undefined)
Rattus norvegicus [13]
  Ulcerogenic index: Toxic
Rattus norvegicus [2]
  highest non-ulcerogenic dose: 3 µmol/kg
Rattus norvegicus [14]
  Weight gain: 34%
Rattus norvegicus [15]
  inhibition in vivo at 20 µmol/kg: 50%
Rattus norvegicus [16]
  Relative potency: 11.9%
Rattus norvegicus [17]
  Ulcerogenic index: 0
Rattus norvegicus [18]
  Weight gain: 89%
Rattus norvegicus [19]
  Inhibition: 90%
Rattus norvegicus [20]
  Inhibition: 62%
Rattus norvegicus [21]
  Ulcerogenic index: 0

## CC(CN1CCCC1CC1CCCCC1)c1cccc(C(O)c2ccccc2)c1 (centres undefined)
Rattus norvegicus [22]
  inhibition in vivo at 80 µmol/kg: 0%

Reference: ChEMBL document CHEMBL1122782, “Bulky amine analogues of ketoprofen: potent antiinflammatory agents” (J Med Chem, 1984)
